Inhibition and Activity data for four molecules are collected here from ChEMBL document CHEMBL4020803, “Structure-based identification of inhibitors targeting obstruction of the HIVgp41 N-heptad repeat trimer” (Bioorg Med Chem Lett, 2017).

The source made the active and inactive calls. No cut-off for these calls is given here. Where only a bound is given, the exact number is not on record here.

Data set [1] deals with Human immunodeficiency virus 1. Put plainly: Antiviral activity against HIV1 assessed as inhibition of viral entry into human TZM-bl cells at 25 uM preincubated with cells for 1 hr followed by inoculation with 1 hr compound pretreated virus measured 48 hrs post compound wash out by luciferase reporter gene assay relative to control. It is filed as functional. The note with it: for inhibition at 25 µM: Human immunodeficiency virus 1, TZM-bl. Summed up:
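HIV-1 made by PEI co-transfection of pNL4-3.HSA.R-E- and pHXB2-env; titer set by X-Gal staining on TZM-bl. TZM-bl seeded 10^4/well a day ahead, pretreated 1 h at 37 °C with 25 μM compound, DMSO or 1 μM C34. Virus (MOI 0.1) preincubated 1 h with the same treatment, added, spinoculated 1,000 × g 1 h RT, 1 h 37 °C, washed, luciferase read at 48 h, normalized.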
(In general: Reporter assays use an easily measured gene product as a stand-in for the process of interest.)

In data set [2] the test system is TZM. Put plainly: Cytotoxicity against human TZM-bl cells assessed as decrease in cell viability at 25 uM after 6 hrs. It is filed as cell-based. The gist of the method: (§1)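 Viability measured in the same wells as the fusion read-out, using the combined luciferase/cell-viability kit. TZM-bl and HL2/3 cells were pretreated with 25 μM compound, DMSO or 1 μM C34, then co-cultured 6 h at 37 °C, 5% CO2. Duplicate wells per compound.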

The subject of data set [3] is Human immunodeficiency virus 1. Briefly: Inhibition of HIV1 gp41-induced cell-cell fusion between viral protein expressing human HL2/3 cells and TZM-bl target cells at 25 uM preincubated with cells followed by co-incubation for 6 hrs by luciferase reporter gene assay relative to control. Summed up: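 TZM-bl receptor cells seeded a day ahead, then TZM-bl and HL2/3 effector cells pretreated with 25 μM compound (DMSO stock diluted in complete medium), DMSO alone (maximum signal) or 1 μM C34 (maximum inhibition); cells co-incubated 6 h at 37 °C, 5% CO2. Fusion read by luciferase in a combined luciferase/viability kit; signal normalized to controls. Duplicate wells per compound.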

The test system of data set [4] is Human immunodeficiency virus 1. Put plainly: Antiviral activity against VSV-G pseudotyped HIV1 assessed as inhibition of virus entry by cell-based assay. It counts as functional. Summed up: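 VSV-G-pseudotyped HIV-1 (pNL4-3.HSA.R-E- plus pCMV-VSV-G, made by PEI transfection), tested at 25 μM. TZM-bl cells (10^4/well) and MOI 0.1 virus were each pretreated 1 h at 37 °C. Compound medium was replaced with the treated virus, then spinoculation at 1,000 × g for 1 h at room temperature and 1 h at 37 °C. Cells were washed, grown 48 h drug-free, and read by luciferase. Bafilomycin A1 control.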

The nature of data set [5]: Cytotoxicity against human HL2/3 cells assessed as decrease in cell viability at 25 uM after 6 hrs. It counts as cell-based. The note with it: hl2/3, 6 h. The gist of the method:
as §1

As to `CCn1c(SCC(=O)N/N=C/c2cccc(Oc3ccccc3)c2)nnc1-c1ccc(OC)cc1`, the inhibition result in data set [1] is “inactive”.

Regarding `Cn1c(SCC(=O)N/N=C/c2cc(Br)cc(Br)c2O)nc2ccccc21`, the Activity entry in data set [2] and in data set [5] was “Non-Toxic” throughout. The inhibition in data set [3] is above 50%. Also, the inhibition at 25 µM in data set [1] is above 50%. The inhibition entry in data set [4] is “inactive”.

For `Cc1ccc(CNC(=O)c2oc3ccc(S(=O)(=O)N4CCC5(CC4)OCCO5)cc3c2C)cc1`, the Activity entry in data set [2] and in data set [5] was “Non-Toxic” in each case. Further, the inhibition in data set [3] is above 50%. The inhibition at 25 µM in data set [1] was above 50%. Also, in data set [4], the inhibition entry was “inactive”.

For the molecule `COc1ccc(-c2cc(C(=O)NCc3ccc(Cl)cc3)n[nH]2)cc1S(=O)(=O)N1CCOCC1`, the inhibition result in data set [1] is “inactive”.

The inhibition is the percentage by which the read-out fell short of the control.
